Experimental data pooled from the literature.
Lines come from different studies, so protocols differ.
Target: Casein kinase I isoform alpha (CSNK1A1, Homo sapiens, UniProt P48729)

CCCCN(CCCC)C(=O)CN1C[C@H](c2cc(OC)c3c(c2)OCO3)[C@@H](C(=O)O)[C@@H]1CC(C)(C)CCC — remaining binding (cell-free assay, competition with immobilised ligand; 1 µM): 98.1%
c1cnn2ncc(-c3ccnc(N4CCC45COC5)n3)c2c1 — remaining binding (binding; 1 µM): 14%
CCC(=N\O)/C(C)=C/c1ccc(F)cc1 — remaining binding (cell-free assay, competition with immobilised ligand; 1 µM): 74%
O=C(c1ccc(Nc2ncc(Cl)c(-c3ccc(Cl)s3)n2)cc1)N1CCC(N2CCCC2)CC1 — remaining binding (binding, competition with immobilised ligand; 1 µM): 97%
CN(C)c1ncc(F)c(-c2cnn3ncccc23)n1 — remaining binding (binding; 1 µM): 98%
CC1=C(C#N)C(c2ccc3c(c2)c(NC(=O)c2ccccc2C)nn3C)C(C#N)=C(C)N1 — remaining binding (cell-free assay, competition with immobilised ligand; 1 µM): 70%
N[C@H]1CCN(c2nccc(-c3cnn4ncccc34)n2)C1 — remaining binding (binding; 1 µM): 41%
O=C(NCC1CCOCC1)c1n[nH]cc1NC(=O)c1c(F)cccc1F — remaining binding (binding, competition with immobilised ligand; 1 µM): 77%
Cc1cc(C)c(-n2ccn3nc(-c4cccnc4)cc23)cc1NC(=O)c1cc(C#N)cc(S(F)(F)(F)(F)F)c1 — remaining binding (cell-free assay, competition with immobilised ligand; 0.1 µM): 67%
C[C@@H](c1ccc(-n2cnc3c(N)ncnc32)cc1)N1CCc2nn(C)c(Cc3ccccc3)c2C1=O — remaining binding (binding, competition with immobilised ligand; 0.1 µM): 87%
CNCc1ccccc1-c1csc([C@H](C)Nc2nc(C)nc3cc(OC)c(OC)cc23)c1 — remaining binding (cell-free assay, competition with immobilised ligand; 1 µM): 74%
O=C(c1ccc(Nc2nccc(-c3cc4ccccc4s3)n2)cc1)N1CCC(N2CCCC2)CC1 — remaining binding (binding, competition with immobilised ligand; 1 µM): 78%
C[C@@H]1CCN(c2nccc(-c3cnn4ncccc34)n2)C1 — remaining binding (binding; 1 µM): 61%
COc1ncc2cc3ccccc3nc2c1C#N — remaining binding (cell-free assay, competition with immobilised ligand; 5 µM): 97%
O=C(NC[C@@H]1[C@H]2CN(C(=O)OCc3cc(C(F)(F)F)cc(C(F)(F)F)c3)C[C@@H]12)c1ccc2[nH]nnc2c1 — remaining binding (cell-free assay, competition with immobilised ligand; 1 µM): 100%
CCN1CCN(Cc2ccc(C(=O)Nc3ccc(C)c(Oc4ccc5c(c4)CC(=O)N5)c3)cc2C(F)(F)F)CC1 — remaining binding (binding, competition with immobilised ligand; 1 µM): 100%
COc1cnc(Nc2cccc(S(N)(=O)=O)c2)nc1N1CCN(c2ccccc2)CC1 — remaining binding (binding, competition with immobilised ligand; 1 µM): 93%
O=C(NCCCN1CCOCC1)c1ccc(Nc2ncc(Cl)c(-c3ccc(Cl)s3)n2)cc1 — remaining binding (binding, competition with immobilised ligand; 1 µM): 100%
Cc1cnn2ncc(-c3ccnc(N(C)C)n3)c2c1 — remaining binding (binding; 1 µM): 43%
C=CC(=O)N1CCC(C(=O)NCC(=O)N2CCN(c3nc(-c4cnc(N)nc4C(F)F)nc(N4CCOCC4)n3)CC2)CC1 — remaining binding (binding, competition with immobilised ligand; 1 µM): 89%
COc1ccnn2ncc(-c3ccnc(N(C)C)n3)c12 — remaining binding (binding; 1 µM): 55%
COc1ccc2c(c1)O[C@H](c1ccc(OC)c(OC)c1)C[C@@H]2NC(=O)C1(c2ccc3c(c2)OC(F)(F)O3)CC1 — remaining binding (cell-free assay, competition with immobilised ligand; 1 µM): 82%
